Assay outcomes: PubChem, The Scripps Research Institute Molecular Screening Center
rCAG RNA binder – binders of r(CAG) RNA repeats, primary screen, biochemical, fluorescence; r(CAG) RNA repeat, TO-PRO-1 dye displacement fluorescence; inhibition, % at 3 µM; 1.3% of 370,000 active; AID 651821, 2012;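 active = inhibition above the plate cutoff, the mean of all test compounds on that plate plus 3 SD, cut at about 35% in these data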;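 note: 0% = DMSO alone and 100% = 100 µM mitoxantrone as full dye displacement; higher means more dye released from RNA so lower well fluorescence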
HTRA1 inh – HTRA1 serine protease inhibitors, primary screen, biochemical, fluorescence polarization, HTS; recombinant HTRA1, FP-rhodamine activity-based probe; inhibition, % at 5.96 µM; 0.5% of 340,000 active; AID 504803, 2011; in the data active = inhibition above about 36%;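 note: 0% = enzyme with DMSO and 100% = wells lacking enzyme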
Target sequence (Q92743 whole entry, looked up): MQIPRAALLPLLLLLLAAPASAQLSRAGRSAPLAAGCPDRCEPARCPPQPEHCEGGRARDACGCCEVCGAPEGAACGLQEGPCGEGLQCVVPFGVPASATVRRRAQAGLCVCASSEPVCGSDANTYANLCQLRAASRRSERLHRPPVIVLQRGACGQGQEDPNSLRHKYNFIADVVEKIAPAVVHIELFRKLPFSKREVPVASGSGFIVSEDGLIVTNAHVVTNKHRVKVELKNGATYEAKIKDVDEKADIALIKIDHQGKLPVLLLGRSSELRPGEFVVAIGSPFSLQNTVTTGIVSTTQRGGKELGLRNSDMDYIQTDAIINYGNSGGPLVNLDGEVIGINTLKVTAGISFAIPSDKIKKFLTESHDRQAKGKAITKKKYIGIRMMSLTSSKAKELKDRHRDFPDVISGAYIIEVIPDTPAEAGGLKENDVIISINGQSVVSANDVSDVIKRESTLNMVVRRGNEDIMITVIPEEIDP
PRMT1 FP inh – PRMT1 methyltransferase inhibitors, primary screen, biochemical, fluorescence polarization | Protein arginine N-methyltransferase 1 (Homo sapiens), Q99873 | recombinant PRMT1, activity-based probe fluorescence polarization | inhibition, % at 2.79 µM | 1.3% of 370,000 active;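 active = inhibition above about 21% made by adding two undisclosed values, limit read from the data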
TCR-CD3 inh – inhibitors of human TCR-CD3 interaction, primary screen, biochemical, fluorescence, TAMRA-labeled TCR probe | inhibition, % at 9.4 µM | 0.37% of 360,000 active | AID 651800, 2012; in the data active = inhibition above about 19%;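 note: recombinant mutant TCR 2C K166C tagged with TAMRA read by polarization; 0% = receptor in buffer alone and 100% = receptor with positive control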
SIAE inh – human SIAE inhibitors, primary screen, biochemical, fluorescence polarization, FP-Rh probe, 1536-well HTS. 0.69% of 370,000 active. SIAE FP-Rh probe binding. AID 1053197, 2014. Sialate O-acetylesterase (Homo sapiens), Q9HAT2. inhibition, % at 9.66 µM;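 active = inhibition above a cutoff: mean of compounds within the control limits plus 3 SD of those, cut at about 17% in these data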;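 note: 0% = plate median of compound wells and 100% = probe without SIAE protein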
ABHD4 inh – ABHD4 inhibitors, primary screen, biochemical, fluorescence polarization, mouse; (Lyso)-N-acylphosphatidylethanolamine lipase (Mus musculus), Q8VD66; purified mABHD4, FP-Rh probe fluorescence polarization; inhibition, % at 8.92 µM; 0.54% of 370,000 active; AID 720543, 2013;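 active = inhibition exceeding the mean over every tested compound plus 3 SD, cut at about 30% in these data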;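 note: 0% = plate median of compound wells and 100% = S159A mutant with DMSO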
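System: mouse ABHD4 enzyme, wild type / Medium: HEPES pH 7.0, NaCl, Pluronic buffer / Reagent: FP-Rh activity-based fluorescent probe / Control set: S159A mutant high control, sample median low control / Detection: fluorescence polarization with parallel and perpendicular emission, 525/598 nm / Schedule: 45 min + 60 min at 25 °C / Compound dosing: 8.92 µM, single dose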
PRMT1 confirm – PRMT1 methyltransferase inhibitors, confirmation, biochemical, fluorescence polarization, triplicate | inhibition, % at 2.79 µM | shares compounds with PRMT1 FP inh | 42% of 3,300 active | recombinant His-PRMT1, activity-based probe fluorescence polarization;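 active = mean inhibition across replicates above the hit cutoff derived for the earlier primary screen, cut at about 22% in these data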
Starred values were filed as active, the others as inactive; . = no result given. Most compounds without a hit are left out; they make up all but 3.5% or so of the library.

SMILES	rCAG RNA binder	HTRA1 inh	PRMT1 FP inh	TCR-CD3 inh	SIAE inh	ABHD4 inh	PRMT1 confirm
c1ccc2c(c1)Nc1nccnc1S2	6	8	49*	6	6	7	47*
COc1ccc(-n2c(SCC(=O)N/N=C(/C)c3cccc(O)c3)nc3ccccc3c2=O)cc1	8	.	5	.	-2	-5	.
O=C(NCc1ccc2c(c1)OCO2)c1nc(S(=O)(=O)Cc2ccccc2F)ncc1Cl	2	-2	29*	-5	1	4	22*
CCCOc1ccc(N2C(=O)CC(NCCc3ccc(S(N)(=O)=O)cc3)C2=O)cc1 (stereo not drawn)	5	2	51*	2	4	6	-2
CC1CCC2(CC1)CCN(CCCOC(=O)NCc1ccc(Cl)cc1)C2=O (stereo not drawn)	0	.	2	.	-2	-2	.
NCCc1nnc(SCC(=O)Nc2cccc(Cl)c2)o1	0	-5	25*	2	1	1	14
COc1ccc(C/C(N)=N/OC(=O)c2cccc([N+](=O)[O-])c2)cc1	-6	-5	45*	-6	-3	4	4
CCOC(=O)c1ccccc1NC(=O)COC(=O)CCC(=O)c1ccccc1	-5	-14	-1	-5	-3	-1	.
CCSc1nnc([C@H](Cc2ccccc2)NC(=O)OC(C)(C)C)o1	-9	0	2	2	-3	3	.
Cc1ccc(F)cc1NC(=O)CSCc1nc2sc(C)c(C)c2c(=O)[nH]1	6	-9	34*	9	6	6	38*
CCCC(=O)OCCNc1cc(Sc2nc3ccccc3[nH]2)c2nonc2c1[N+](=O)[O-]	16	0	67*	0	10	17	73*
CCOC(=O)c1sc(N)c(C(=O)Nc2ccccc2OC)c1C	3	-19	26*	-2	2	0	7
COc1cccc(/C=N/NC(=O)c2oc3nc(-c4ccccc4)cc(-c4ccco4)c3c2N)c1	10	8	2	3	7	9	.
Cc1ccc(N/C=C2/Sc3ccccc3NC2=O)cc1	7	4	31*	-5	2	-3	10
CCOC(=O)CC[C@H]1CC[C@]2(CCCN(S(C)(=O)=O)C2)O1	1	.	-5	.	9	-4	.
COc1cccc([C@@H]2CC=C(C(=O)O)[C@H](c3ccc(Br)cc3)N2S(=O)(=O)c2ccc(C)cc2)c1	23	-7	-1	2	16	7	.
CCNc1nc(NCC)n2c(SCC(=O)Nc3ccccc3F)nnc2n1	-2	3	27*	-3	-6	4	19
NNC(=S)NC1CC2CC1C1C=CCC21 (stereo not drawn)	1	-12	1	-7	2	-5	.
COC(=O)[C@]12C[C@H](CC(=O)NCc3cccs3)C(=O)N(Cc3ccco3)C1=C[C@H](C(C)(C)C)O[C@@H]2C	2	.	4	.	9	-1	.
CSS(=O)(=O)c1cccc2cccnc12	-1	.	92*	3	8	4	96*
O=C(NNS(=O)(=O)c1ccccc1[N+](=O)[O-])c1ccccc1Cl	2	-8	-2	0	8	1	.
CCC/C(C)=N/NC(=O)c1ccccc1O	1	8	-1	5	1	5	.
COCCCNC(=O)c1ccc2c(c1)NC(=O)C(C)(C)O2	3	.	-2	.	2	2	.
CC(=O)c1cccc(OCc2cc(C(=O)N(C)Cc3ccc(C)o3)no2)c1	-3	1	32*	4	-3	2	47*
COc1cccc(/C=C2\SC(=O)N(CCC(=O)N3CCC(C(=O)O)CC3)C2=O)c1	8	6	30*	10	12	1	2
SMILES	rCAG RNA binder	HTRA1 inh	PRMT1 FP inh	TCR-CD3 inh	SIAE inh	ABHD4 inh	PRMT1 confirm
COCCNC(=S)N/N=C(\C)c1cccc(C(F)(F)F)c1	-5	-1	1	-3	3	2	.
CC(=O)NCCN=C(C)c1sc2ccccc2c1O	1	4	25*	-1	3	2	21*
CC(C)Oc1ccc(Br)cc1/C=N\NC(N)=S	-1	-8	39*	8	10	-13	11
Cc1[nH]nc2c1C(c1ccc(O)cc1)C1=C(CC(C)(C)CC1=O)N2 (stereo not drawn)	-2	7	1	0	4	3	.
Cc1nc2c([nH]1)C1(CCN(Cc3ccccc3)CC1)C(C#N)=C(N)O2	-27	-1	42*	14	-3	4	2
Cc1ccc(S(=O)(=O)N2O[C@@H](c3ccccc3)C[C@H]2CON2C(C)(C)CCCC2(C)C)cc1	.	.	-4	.	-11	-7	.
CCN(Cc1ccccc1)S(=O)(=O)CCNC(=O)c1ccc(OC)cc1	-4	-7	5	-1	1	0	.
CCCC1CCC2(CCCN2CCOC(=S)Nc2cccc(Cl)c2)CC1 (stereo not drawn)	.	.	32*	.	10	5	30*
S=c1[nH]nc(-c2ccco2)n1/N=C/C=C/c1ccco1	20	27	13	19	6	17	.
Cc1ccccc1N1C(=O)c2cccc3c(N(C)CCO)ccc(c23)C1=O	-140	-2	71*	4	3	2	63*
O=C1CC(Sc2nnnn2-c2ccccc2)C(=O)N1c1cccc(Cl)c1 (stereo not drawn)	7	-2	74*	-4	-4	2	79*
Cc1ccc(S(=O)(=O)N2C=C(c3ccccc3)c3ccccc3-c3ccccc32)cc1	.	.	2	.	2	2	.
COc1ccc(N2CCCN(CC(=O)Nc3ccc(Cl)c(Cl)c3)CC2)cc1	3	.	8	.	1	11	.
Cc1ccccc1CN1CCCCC(NC(=O)Nc2ccccc2-c2ccccc2)C1=O (stereo not drawn)	2	.	6	.	-4	-7	.
Cc1ccc2occ(C3N[C@H](C(=O)O)CS3)c(=O)c2c1 (stereo partly drawn)	5	-19	50*	6	3	0	45*
